Measurements published in ChEMBL document CHEMBL4811311, “Ferulic acid amide derivatives with varying inhibition of amyloid-β oligomerization and fibrillization” (Bioorg Med Chem, 2021).

Key:
[1] = molecular target: T1, Amyloid-beta precursor protein (Homo sapiens, UniProt P05067); experiment: Inhibition of human biotinylated amyloid beta (1 to 42) oligomerization assessed as decrease in oligomer abundance measured after 1 hr by ELISA
[2] = molecular target: T1, Amyloid-beta precursor protein; experiment: Inhibition of human amyloid beta (1 to 40) fibrillization at 100 uM measured every 15 mins for 100 hrs by Thioflavin-T fluorescence assay relative to control
In short: (§1)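 Aβ40 monomerized in HFIP (1 mg/mL), dried under argon, diluted to 20 μM final in 20 mM Tris, 8 μM ThT, 0.3 M NaCl, pH 7.4. Compounds added in DMSO, triplicate; DMSO-only control taken as 100% aggregation. ThT fluorescence (ex 450/em 482 nm) read every 15 min for ~100 h; percent inhibition versus control, averaged over three independent samples.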

[3] = molecular target: T1, Amyloid-beta precursor protein; experiment: Inhibition of human amyloid beta (1 to 40) fibrillization at 20 uM measured every 15 mins for 100 hrs by Thioflavin-T fluorescence assay relative to control; in short: as §1

T1 sequence (P05067 whole entry): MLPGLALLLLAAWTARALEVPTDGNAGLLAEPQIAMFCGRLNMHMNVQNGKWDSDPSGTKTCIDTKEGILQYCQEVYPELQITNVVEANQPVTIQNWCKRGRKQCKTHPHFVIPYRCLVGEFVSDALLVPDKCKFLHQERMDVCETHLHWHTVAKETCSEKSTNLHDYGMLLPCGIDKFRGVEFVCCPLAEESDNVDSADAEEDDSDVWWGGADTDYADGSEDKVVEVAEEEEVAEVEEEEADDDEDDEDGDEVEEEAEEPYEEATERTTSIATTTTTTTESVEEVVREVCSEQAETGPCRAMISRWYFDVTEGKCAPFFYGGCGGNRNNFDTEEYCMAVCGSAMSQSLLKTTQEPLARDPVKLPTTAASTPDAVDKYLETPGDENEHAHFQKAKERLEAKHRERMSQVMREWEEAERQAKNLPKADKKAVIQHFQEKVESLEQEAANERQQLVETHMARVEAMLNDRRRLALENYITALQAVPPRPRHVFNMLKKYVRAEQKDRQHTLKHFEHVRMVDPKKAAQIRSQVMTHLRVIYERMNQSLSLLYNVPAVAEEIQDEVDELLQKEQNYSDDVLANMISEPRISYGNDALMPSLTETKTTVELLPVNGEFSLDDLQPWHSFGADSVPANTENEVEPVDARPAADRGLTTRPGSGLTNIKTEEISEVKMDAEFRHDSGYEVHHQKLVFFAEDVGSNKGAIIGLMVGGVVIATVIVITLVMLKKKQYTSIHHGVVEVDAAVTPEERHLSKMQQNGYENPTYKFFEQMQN

Structure (SMILES) | IC50 ([1]; read-out: IC50) [µM] | inhibition [2] [%] | inhibition [3] [%] | IC50 [1]
COc1cc(/C=C/C(=O)NCCC(=O)NCc2ccccc2)ccc1OCc1ccccc1 | 81.6 |  |  | 
COc1cc([C@H]2C[C@@H]2C(=O)N(C)C)ccc1OCc1ccccc1 | 45.8 | 8.81 |  | 
COc1cc(/C=C/C(=O)N2CCC[C@H]2C(=O)NCc2ccccc2)ccc1OCc1ccccc1 | 18.7 |  |  | 
COc1ccc(CNC(=O)C2CN(C(=O)/C=C/c3ccc(OCc4ccccc4)c(OC)c3)C2)cc1 | 4.78 |  |  | 
COc1cc([C@H]2C[C@@H]2C(=O)N2CCCCC2)ccc1OCc1ccccc1 | 18.7 | 13.3 | 0 | 
CCCN(CCC)C(=O)/C=C/c1ccc(OCc2ccccc2)c(OC)c1 | 12.4 | 17 | 9.35 | 
COc1cc(/C=C/C(=O)N2CCC[C@H]2C(=O)NCCOc2ccccc2)ccc1OCc1ccccc1 | 8.59 |  |  | 
CCN(CC)C(=O)/C=C/c1ccc(OCc2ccccc2)c(OC)c1 | 39.3 | 0 |  | 
COc1cc(/C=C/C(=O)N2CCC[C@@H]2C(=O)NCCOc2ccccc2)ccc1OCc1ccccc1 | 16.8 |  |  | 
CCN(CC)C(=O)CCc1ccc(OCc2ccccc2)c(OC)c1 | 34.9 | 6.49 |  | 
COc1cc(/C=C/C(=O)NCc2ccccc2)ccc1OCc1ccccc1 |  |  |  | Not Active
CCN(CC)C(=S)/C=C/c1ccc(OCc2ccccc2)c(OC)c1 |  |  |  | Not Active
CCN(CC)C(=O)/C=C/c1ccc(OS(=O)(=O)c2ccc(C)cc2)c(OC)c1 | 10.6 | 3.62 | 1.95 | 
COc1cc(/C=C/C(=O)N2CC(C(=O)NCc3ccc(F)cc3)C2)ccc1OCc1ccccc1 | 3.65 |  |  | 
COc1cc(/C=C/C(=O)NCCC(=O)N2CCCCC2)ccc1OCc1ccccc1 | 8.17 |  |  | 
COc1cc(/C=C/C(=O)N2CC(C(=O)N3CC(F)(F)C3)C2)ccc1OCc1ccccc1 | 21.8 |  |  | 
COc1cc(/C=C/C(=O)N2CC(F)(F)C2)ccc1OCc1ccccc1 | 107 |  |  | 
COc1cc(/C=C/C(=O)N2CCCC2)ccc1OCc1ccccc1 | 65.1 |  |  | 
COc1cc(-c2cncn2CCC(=O)NCCc2ccccc2)ccc1OCc1ccccc1 | 9.91 | 0 |  | 
CCN(CC)C(=O)/C=C/c1ccc(OCc2cscn2)c(OC)c1 |  |  |  | Not Active
CCN(CC)C(=O)C1CN(C(=O)/C=C/c2ccc(OCc3ccccc3)c(OC)c2)C1 | 12.8 |  |  | 
CCCN(CCC)C(=O)/C=C/c1ccc(OC)c(OC)c1 | 45.3 |  |  | 
COc1cc(/C=C/CN2CCCCC2)ccc1OCc1ccccc1 | 10.6 | 22.3 | 0.29 | 
CCCN(CCC)C(=O)/C=C/c1ccc(OCc2cc(F)cc(F)c2)c(OC)c1 |  |  |  | Not Active
COc1cc(/C=C/C(=O)N2CC(C(=O)NCc3ccccc3)C2)ccc1OCc1ccccc1 | 3.13 | 48.2 | 14.8 | 
COc1cc(/C=C/C(=O)N(C)C)ccc1OCc1ccccc1 | 24.6 | 0 |  | 
COc1cc(/C=C/C(=O)NCCOc2ccccc2)ccc1OCc1ccccc1 |  |  |  | Not Active

Structure (SMILES) | IC50 ([1]; read-out: IC50) [µM] | inhibition [2] [%] | inhibition [3] [%] | IC50 [1]
COc1cc(/C=C/C(=O)N2CC(C(=O)N3CCOCC3)C2)ccc1OCc1ccccc1 | 35.7 |  |  | 
COc1cc(/C=C/C(=O)N2CCCCC2)ccc1OCc1ccccc1 | 27.9 | 13.4 | 7.28 | 
COc1cc(/C=C/C(=O)O)ccc1O [FERULATE] | 226 | 36.8 | 9.75 | 
COc1cc(/C=C/C(=O)NCCC(=O)NCCOc2ccccc2)ccc1OCc1ccccc1 | 17.9 |  |  | 
COc1ccc(CNC(=O)CCNC(=O)/C=C/c2ccc(OCc3ccccc3)c(OC)c2)cc1 | 54.2 |  |  | 
COc1cc(/C=C/C(=O)N2CCOCC2)ccc1OCc1ccccc1 | 78.1 |  |  | 
CCN(CC)C(=O)/C=C/c1ccc(O)c(OC)c1 | 205 |  |  | 
COc1cc(/C=C/C(O)C(F)(F)F)ccc1OCc1ccccc1 (stereo not given) |  | 44.1 | 0 | Not Active
COc1cc(-c2cncn2Cc2ccccc2)ccc1OCc1ccccc1 |  | 27.5 | 2.21 | Not Active
COc1cc(/C=C/C(=O)NCc2ccco2)ccc1OCc1ccccc1 |  |  |  | Not Active
COc1cc(/C=C/C(=O)N2CCN(c3ccccc3)CC2)ccc1OCc1ccccc1 |  |  |  | Not Active
COc1cc(/C=C/C(=O)N2CC(C(=O)NCc3ccco3)C2)ccc1OCc1ccccc1 | 3.61 |  |  | 
COc1cc(/C=C/C(=O)Nc2nnn[nH]2)ccc1OCc1ccccc1 | 98.5 | 0 |  | 
COc1cc(/C=C/c2cnco2)ccc1OCc1ccccc1 |  |  |  | Not Active
COc1cc(/C=C/C(=O)N2CC(C(=O)NCCOc3ccccc3)C2)ccc1OCc1ccccc1 | 1.8 | 20.6 | 5.5 | 
COc1cc(-c2cncn2CCC(=O)NCCOc2ccccc2)ccc1OCc1ccccc1 | 7.76 | 13.8 | 5.98 | 
CCCN(CCC)C(=O)/C=C/c1ccc(OCCCOc2ccccc2)c(OC)c1 |  |  |  | Not Active
COc1cc(/C=C/C(=O)N2CCC[C@H]2C(=O)N2CCCCC2)ccc1OCc1ccccc1 | 17.1 |  |  | 
COc1cc(/C=C/C(=O)N2CC(C(=O)N3CCCCC3)C2)ccc1OCc1ccccc1 | 10.6 |  |  | 
COc1cc(/C=C/C(=O)N2CCC[C@@H]2C(=O)NCc2ccccc2)ccc1OCc1ccccc1 | 17.8 |  |  | 
COc1cc(/C=C/c2nnn[nH]2)ccc1OCc1ccccc1 |  | 9.56 |  | Not Active
CCN(CC)C(=O)/C=C/c1ccc(O)c(O)c1 | 119 | 91.9 | 73.1 | 
CCN(CC)C(=O)/C=C/c1ccc(OCc2cccnc2)c(OC)c1 |  |  |  | Not Active
CCCN(CCC)C(=O)/C=C/c1ccc(OCc2cc(OC)cc(OC)c2)c(OC)c1 |  |  |  | Not Active
CCCN(CCC)C(=O)/C=C/c1ccc(O)c(OC)c1 | 98.8 |  |  | 
COc1ccc(CNC(=O)[C@@H]2CCCN2C(=O)/C=C/c2ccc(OCc3ccccc3)c(OC)c2)cc1 | 19.2 |  |  | 
COc1cc(/C=C/C(=O)N(C)OC)ccc1OCc1ccccc1 | 79.9 |  |  | 
